The list is not random: actives were taken first. Their share in the collection is about 4.6%.
TAAR1 antag = human TAAR1 antagonists, primary screen, Fluo-8 calcium fluorescence, CHO RD-HGA16 cells; Trace amine-associated receptor 1 (Homo sapiens), Q96RJ0; antagonist; inhibition, % at 3 µM; 360,000 compounds, 1.5% hits; AID 624466, 2012;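 active = inhibition above a per-plate cutoff, the mean inhibition of test compounds on that plate plus 3 SD, cut at about 49% in these data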
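System: RD-HGA16 CHO cells with stable hTAAR1 and Gα16 | Probe or stimulus: EC80 β-phenethylamine stimulus | Dosing: 3 µM, single point | Times: Dye loading 75 min at 37 °C, then 30 min room temperature | Measured by: Fluo-8 calcium-sensitive fluorescence | Read-out basis: % inhibition of agonist calcium response | Replicates: n of 1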
CHO parental Ca = ATP-evoked calcium signal inhibitors, parental CHO, primary screen, counter-screen for OX1R antagonist project, cell-based, fluorescence, Fluo-8 calcium dye; parental CHO-K1, ATP-induced calcium, Fluo-8 fluorescence; inhibition, % at 5.6 µM; 330,000 compounds, 0.63% hits;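 active = inhibition above that plate's mean sample inhibition plus 3 SD, cut at about 26% in these data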
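Test system: untransfected parental CHO cell line. Compound: one dose, 5.6 µM nominal. Detection: intracellular calcium via Fluo-8 no-wash fluorescent dye. Measure: % inhibition. Benchmarks: ATP-challenged DMSO wells low, unchallenged DMSO wells high.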
TAAR1 agonist = human TAAR1 agonists, primary screen, Fluo-8 calcium fluorescence, CHO RD-HGA16 cells; Trace amine-associated receptor 1 (Homo sapiens), Q96RJ0; vehicle wells 0%, saturating PEA agonist 100%; activation, % at 3 µM; 360,000 compounds, 0.99% hits; AID 624467, 2012;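 active = activation above the mean activation of all test compounds in the run plus 3 SD, cut at about 38% in these data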
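System: CHO RD-HGA16 cells carrying human TAAR1 plus Gα16; Incubation: 17-24 h seeding, 75 min 37 °C dye, 30 min RT; Measured by: Fluo-8 fluorescence, 5 s baseline then 140 s kinetic read; Control set: DMSO and PEA EC100; Replication: single well for each compound.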
OX1R antag-1 = antagonists of human orexin 1 receptor (OX1R). AID 485270, 2010. 330,000 compounds, 1.8% hits. inhibition, % at 6.6 µM. OX1R-expressing cells, FRET antagonist read-out; in the data active = inhibition mostly above about 38%, no sharp cut-off; inactive = mostly below about 40%
GPR7 antag = GPR7 receptor antagonists, primary screen, cell-based, fluorescence, single concentration; Neuropeptides B/W receptor type 1 (Homo sapiens), P48145; GPR7-expressing cells, fluorescence antagonist assay; inhibition, % at 4.4 µM; 290,000 compounds, 1.1% hits; AID 1861, 2009; in the data active = inhibition above about 16%, passing the limit was not always enough;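 note: cells stimulated with the agonist NPW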
Target sequence (P48145 whole entry, looked up): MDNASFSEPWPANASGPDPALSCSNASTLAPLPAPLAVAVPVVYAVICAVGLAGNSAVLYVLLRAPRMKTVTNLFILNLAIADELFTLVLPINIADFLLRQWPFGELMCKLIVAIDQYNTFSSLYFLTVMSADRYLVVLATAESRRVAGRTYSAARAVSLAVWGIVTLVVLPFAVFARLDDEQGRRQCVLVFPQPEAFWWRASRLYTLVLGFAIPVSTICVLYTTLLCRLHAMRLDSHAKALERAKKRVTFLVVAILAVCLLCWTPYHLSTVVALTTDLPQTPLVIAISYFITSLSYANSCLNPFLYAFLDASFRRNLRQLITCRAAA
OX1R antag-2 = OX1R (HCRTR1) antagonists, primary screen, fluorescence, CHO/OX1R cells, Fluo-8 calcium, orexin A. Fluo-8 calcium fluorescence. inhibition, % at 5 µM. 330,000 compounds, 0.43% hits;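 active = inhibition above its plate's threshold, mean inhibition of all tested compounds on the plate plus 3 SD, cut at about 37% in these data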
A number is an active result; n = inactive; x = not tested or not shown.

SMILES	TAAR1 antag	CHO parental Ca	TAAR1 agonist	OX1R antag-1	GPR7 antag	OX1R antag-2
COc1ccccc1N(CC(=O)Nc1ccccc1C(=O)N1CCOCC1)S(C)(=O)=O	n	n	n	n	n	n
COc1cc(C2c3c([nH]c(=O)[nH]c3=O)Nc3ccc4ccccc4c32)cc(OC)c1OC (configuration not stated)	n	n	n	n	n	n
OCCC1CN(Cc2ccccc2OC2CCCC2)CCN1Cc1ccsc1 (configuration not stated)	n	n	n	n	20.1	n
Cc1cc(=O)[nH]c(SCC(=O)NCCC2=CCCCC2)n1	n	n	41	n	n	n
C=C1CCN([C@@H](C)C(=O)NCc2cc(OC)c(OC)c(OC)c2)S(=O)(=O)c2ccccc21	n	n	n	n	x	n
Cc1cccc(/C=C/C(=O)c2ccc([N+](=O)[O-])o2)c1	n	n	n	n	x	n
CN(C(=O)CSc1nnnn1-c1ccccc1)C1CCS(=O)(=O)C1 (configuration not stated)	n	n	n	n	19	n
CCCSc1nnc(NC(=O)Nc2ccccc2)s1	n	n	40	n	n	n
c1ccc(Nc2nc3ccccc3n3cnnc23)cc1	n	n	n	59	n	n
COc1cc(OC)c2c(=O)cc(-c3ccccc3)oc2c1	n	n	n	44	n	n
O=C(O)c1[nH]c2ccc(Cl)cc2c1CC(=O)N1CCN(c2ccccc2)CC1	n	44	n	n	n	n
O=C(NNC(=O)c1cc(-c2ccco2)nc2ccccc12)c1ccccc1	49.6	n	n	n	n	n
CCOC(=O)c1cn(CC)c2cc(Cl)c([N+](=O)[O-])cc2c1=O	n	n	n	55	n	n
Cc1cc(C(=O)CSc2nc3ccccc3[nH]2)c(C)n1Cc1ccco1	n	48.9	n	77.4	n	n
O=C(N/N=C/c1c[nH]c2ccccc12)c1ccc2c(c1)OCCO2	n	n	n	n	n	n
COc1ccc(NC(=O)N(C)C[C@H]2Oc3c(NC(=O)Nc4c(C)noc4C)cccc3C(=O)N([C@H](C)CO)C[C@@H]2C)cc1	n	n	n	n	x	n
CCCC(O)(CCC)C(=O)NN(C(=O)OC)c1ccccc1	n	n	n	n	n	n
CC(=O)c1ccc(-c2nnc(CCC(=O)N(C)Cc3cccc4cnccc34)o2)s1	n	n	n	35	n	n
Cc1nn(-c2ccccc2)c(Cl)c1/C=C(\CC(=O)O)c1nc2ccccc2s1	n	n	n	n	n	n
Cc1nc2ccccc2c2c1C(=O)N(C1CCCCCCC1)C2=O	n	n	n	n	n	n
O=C(NCc1ccc(F)cc1)C1CCCN(S(=O)(=O)c2cccc3nsnc23)C1 (configuration not stated)	n	n	n	n	n	n
O=C(COC(=O)c1c2c(nc3ccccc13)/C(=C/c1cccc([N+](=O)[O-])c1)CCC2)NC1CCS(=O)(=O)C1 (configuration not stated)	51	n	n	n	n	n
O=C1C2C3C=CC(C3)C2C(=O)N1c1cccc2ccccc12 (configuration not stated)	n	n	n	n	n	n
NS(=O)(=O)c1ccc(NNC(=O)c2ccc(Br)o2)c([N+](=O)[O-])c1	n	n	n	58.1	x	n
Cc1ccc(N/C(SCc2ccccc2C)=C(/C#N)C(=O)NCc2ccco2)cc1C	64	n	n	n	n	n
SMILES	TAAR1 antag	CHO parental Ca	TAAR1 agonist	OX1R antag-1	GPR7 antag	OX1R antag-2
CCOCCn1ccc2c(OCC(=O)Nc3ccccc3OC)cccc2c1=O	58.3	n	n	n	x	n
COc1ccccc1NC(=O)CSc1nc2ccccc2c(=O)n1C	n	49.8	n	48.3	n	n
Cc1ccc(S(=O)(=O)N2C[C@H]3C(=O)C[C@@H](c4ccccc4F)N(S(=O)(=O)c4ccc(C)cc4)[C@H]3C[C@H]2c2ccccc2F)cc1	n	x	n	x	x	x
COc1ccc(/C=C/C(=O)c2cc(F)ccc2OC(=O)c2ccc(OC)c(OC)c2)cc1OC	n	n	n	n	n	n
O=C(c1ccc2[nH]c(=O)c(=O)[nH]c2c1)N1CCN(c2ccccc2)CC1	n	n	n	n	n	n
Brc1ccc(OCCCCN2CCCCC2)cc1	n	n	n	n	n	n
Cc1cc(C)c(NC(=O)CSc2nnc(Cc3cccn3C)n2-c2ccc(F)cc2)c(C)c1	n	n	n	59.6	n	n
CS(=O)(=O)N(CC(=O)Nc1ccccc1C(=O)N1CCOCC1)c1cccc([N+](=O)[O-])c1	n	n	n	n	n	n
O=C(CSc1ncnc2c1cnn2-c1ccccc1)Nc1ccccc1	n	n	40	n	n	n
COCCN1Cc2cccc(C(=O)NCc3cccs3)c2C1=O	n	n	n	n	n	n
Cn1c(=O)c2cc(NCc3ccccc3)nnc2n(C)c1=O	n	n	n	48	n	n
O=C(NCc1cccnc1)/C(=C\c1ccc(-c2ccc(Cl)c(Cl)c2)o1)S(=O)(=O)c1ccccc1	n	n	n	n	30.7	n
O=C(Nc1ccccc1)c1ccccc1NS(=O)(=O)c1ccc(Cl)s1	n	28	n	65	n	n
CC(OC(=O)c1ccc2ccccc2c1)C(=O)N(C)Cc1ccccc1 (configuration not stated)	n	n	n	38	x	n
CC(=O)c1ccc(NC(=O)CS(=O)(=O)c2cn(CC(=O)N3CCOCC3)c3ccccc23)cc1	n	n	n	n	n	n
CC1CCCC(C)N1C(=O)c1cc2ncc(CCCl)cn2n1 (configuration not stated)	n	n	n	n	n	n
O=S(=O)(c1ccc(Br)cc1)N1CCN=C1SCc1cccc(F)c1	n	n	n	n	n	n
C(=Nn1cnnc1)c1ccc2c(c1)CCC2	n	x	n	x	x	x
O=C1NC(=O)C(c2ccc(F)cc2)N1 (configuration not stated)	n	n	n	n	n	n

Screens: PubChem, The Scripps Research Institute Molecular Screening Center
